Measured values taken from ChEMBL document CHEMBL1150307, “Design, synthesis and evaluation of novel sulfonyl pyrrolidine derivatives as matrix metalloproteinase inhibitors” (Bioorg Med Chem, 2008).

Key:
Aminopeptidase N = Aminopeptidase N (Homo sapiens, UniProt P15144); experiment: Inhibition of aminopeptidase N
Summary of the method: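 Enzyme and inhibitor were preincubated in sodium phosphate buffer (50 mM, pH 7.2) for 30 min at 37 °C. L-leucine p-nitroanilide was then added and incubated a further 60 min at 37 °C. Absorbance at 405 nm was used to calculate inhibition rates.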

[1] = biological target: 72 kDa type IV collagenase (Homo sapiens, UniProt P08253); experiment: Inhibition of MMP2
Summary of the method: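 Run in borate buffer (50 mM, pH 8.5) with succinylated gelatin as substrate. Enzyme and inhibitor were preincubated 30 min at 37 °C, then substrate was added for 60 min at 37 °C. Picrylsulfonic acid (0.03%) was added for 20 min at room temperature. Absorbance was read at 450 nm, and % inhibition was calculated against uninhibited and blank wells.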

Chain of 72 kDa type IV collagenase (P08253 whole entry): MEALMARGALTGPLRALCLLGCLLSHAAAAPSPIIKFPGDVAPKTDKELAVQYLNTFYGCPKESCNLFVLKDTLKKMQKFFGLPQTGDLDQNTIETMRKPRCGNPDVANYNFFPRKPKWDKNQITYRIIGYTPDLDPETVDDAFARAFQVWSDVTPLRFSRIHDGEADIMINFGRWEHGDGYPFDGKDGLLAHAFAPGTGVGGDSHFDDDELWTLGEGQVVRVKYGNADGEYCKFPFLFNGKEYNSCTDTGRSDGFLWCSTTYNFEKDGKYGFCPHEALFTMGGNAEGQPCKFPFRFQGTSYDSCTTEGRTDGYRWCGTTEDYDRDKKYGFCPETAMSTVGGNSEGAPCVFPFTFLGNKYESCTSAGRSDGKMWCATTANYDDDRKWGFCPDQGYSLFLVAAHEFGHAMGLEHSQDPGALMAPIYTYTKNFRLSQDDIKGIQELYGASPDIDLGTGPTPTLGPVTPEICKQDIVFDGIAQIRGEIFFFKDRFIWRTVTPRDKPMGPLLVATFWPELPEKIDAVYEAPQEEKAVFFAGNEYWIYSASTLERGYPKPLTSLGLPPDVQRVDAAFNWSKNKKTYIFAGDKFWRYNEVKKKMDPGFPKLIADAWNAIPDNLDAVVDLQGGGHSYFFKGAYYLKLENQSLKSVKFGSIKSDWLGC
Chain of Aminopeptidase N (P15144 whole entry): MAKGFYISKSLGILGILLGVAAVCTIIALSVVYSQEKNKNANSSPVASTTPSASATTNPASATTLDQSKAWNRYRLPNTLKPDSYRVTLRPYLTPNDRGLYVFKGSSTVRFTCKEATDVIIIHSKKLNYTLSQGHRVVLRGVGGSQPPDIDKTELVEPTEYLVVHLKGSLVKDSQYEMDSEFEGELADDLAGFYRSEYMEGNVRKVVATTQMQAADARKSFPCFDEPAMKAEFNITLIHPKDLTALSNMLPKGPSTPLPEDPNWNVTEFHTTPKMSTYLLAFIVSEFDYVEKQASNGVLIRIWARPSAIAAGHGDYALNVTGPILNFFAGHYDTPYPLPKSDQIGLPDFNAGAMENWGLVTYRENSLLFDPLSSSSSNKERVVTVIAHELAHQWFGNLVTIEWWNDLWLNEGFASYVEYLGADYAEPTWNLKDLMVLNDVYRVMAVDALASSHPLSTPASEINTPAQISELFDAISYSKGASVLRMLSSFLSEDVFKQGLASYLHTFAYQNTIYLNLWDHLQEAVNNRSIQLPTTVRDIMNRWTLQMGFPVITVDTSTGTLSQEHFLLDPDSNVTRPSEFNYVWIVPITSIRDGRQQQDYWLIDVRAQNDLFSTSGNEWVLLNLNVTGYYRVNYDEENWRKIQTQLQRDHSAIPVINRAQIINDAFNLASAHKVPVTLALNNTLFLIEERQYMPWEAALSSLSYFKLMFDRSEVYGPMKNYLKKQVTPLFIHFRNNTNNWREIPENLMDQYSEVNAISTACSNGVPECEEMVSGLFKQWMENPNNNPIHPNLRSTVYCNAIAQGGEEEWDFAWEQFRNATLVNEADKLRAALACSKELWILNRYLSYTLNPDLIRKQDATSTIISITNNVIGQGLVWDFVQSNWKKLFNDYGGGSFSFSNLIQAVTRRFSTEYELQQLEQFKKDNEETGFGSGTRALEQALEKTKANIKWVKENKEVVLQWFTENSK

Row | Compound | IC50 (Aminopeptidase N) [µM] | IC50 [1] [µM]
1 | COC(=O)[C@@H]1CC2(CN1S(=O)(=O)c1ccc(C)cc1)OCCO2 | 156 | 0.1
2 | O=C(NO)[C@@H]1CC2(CN1S(=O)(=O)c1ccccc1)OCCCCO2 | 107 | 0.012
3 | COC(=O)[C@@H]1CC2(CN1S(=O)(=O)c1ccc(C)cc1)OCCCO2 | 174 | 0.2
4 | Cc1ccc(S(=O)(=O)N2CC3(C[C@H]2C(=O)NO)OCCCCO3)cc1 | 73.2 | 0.008
5 | O=C(NO)[C@@H]1CC2(CN1S(=O)(=O)c1ccccc1)OCCCO2 | 82.7 | 0.011
6 | COC(=O)[C@@H]1CC2(CN1S(=O)(=O)c1ccccc1)OCCO2 | 151 | 0.2
7 | COC(=O)[C@@H]1CC2(CN1S(=O)(=O)c1ccccc1)OCCCCO2 | 135 | 1.5
8 | COC(=O)[C@@H]1CC(=O)CN1S(=O)(=O)c1ccccc1 | 75.8 | 2
9 | COC(=O)[C@@H]1CC2(CN1S(=O)(=O)c1ccc(C)cc1)OCCCCO2 | 124 | 0.3
10 | COC(=O)[C@@H]1CC2(CN1S(=O)(=O)c1ccccc1)OCCCO2 | 168 | 1.1
11 | COC(=O)[C@@H]1CC(=O)CN1S(C)(=O)=O | 92.6 | 9.5
12 | COc1ccc(/C=C/C(=O)N2C[C@@H](NC(=O)c3cccnc3)C[C@H]2C(=O)NO)cc1OC | 142 | 0.009

Compounds with a lower IC50 (Aminopeptidase N), results first:

Row | IC50 (Aminopeptidase N) [µM] | IC50 [1] [µM] | Compound
13 | 61.8 | 0.006 | Cc1ccc(S(=O)(=O)N2CC3(C[C@H]2C(=O)NO)OCCCO3)cc1
14 | 57.8 | 0.008 | O=C(NO)[C@@H]1CC2(CN1S(=O)(=O)c1ccccc1)OCCO2
15 | 54.9 | 0.4 | COC(=O)[C@@H]1CC(=O)CN1S(=O)(=O)c1ccc(C)cc1
16 | 53.8 | 0.8 | COC(=O)[C@@H]1C[C@@H](O)CN1S(=O)(=O)c1ccccc1 (relative stereo)
17 | 48.5 | 0.003 | Cc1ccc(S(=O)(=O)N2CC3(C[C@H]2C(=O)NO)OCCO3)cc1
18 | 41.6 | 7.1 | COC(=O)[C@@H]1C[C@@H](O)CN1S(C)(=O)=O (relative stereo)
19 | 38.4 | 0.1 | COC(=O)[C@@H]1C[C@@H](O)CN1S(=O)(=O)c1ccc(C)cc1 (relative stereo)
